High-throughput results: PubChem BioAssay, The Scripps Research Institute Molecular Screening Center
Most compounds without a hit are left out; they make up all but 1.6% or so of the library.
UHRF1 binding = blocks human UHRF1 binding to methylated DNA | UHRF1 binding to methylated oligo, TR-FRET | inhibition, % at 4.4 µM | hit rate 0.75% among 370,000 | AID 687016 | Q96T88; in the data active means inhibition above about 21%;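 further: UHRF1 SRA domain binding a hemimethylated CpG hairpin DNA probe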
MBD2 inh = MBD2-methylated oligo binding inhibition. TR-FRET, MBD2 binding to methylated oligonucleotide. AID 686964. inhibition, % at 4.4 µM. hit rate 0.31% among 370,000. Q9UBB5; in the data active means inhibition above about 13%
TDP2 inh = TDP2 (human) inhibition, absorbance primary screen; recombinant TDP2, T5PNP hydrolysis, p-nitrophenol absorbance 415 nm; O95551; hit rate 0.34% among 370,000; inhibition, % at 12.8 µM;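 active means inhibition above the mean of all tested compounds plus 3 SD, set per campaign, cut at about 25% in these data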
Target sequence (O95551 whole entry, looked up): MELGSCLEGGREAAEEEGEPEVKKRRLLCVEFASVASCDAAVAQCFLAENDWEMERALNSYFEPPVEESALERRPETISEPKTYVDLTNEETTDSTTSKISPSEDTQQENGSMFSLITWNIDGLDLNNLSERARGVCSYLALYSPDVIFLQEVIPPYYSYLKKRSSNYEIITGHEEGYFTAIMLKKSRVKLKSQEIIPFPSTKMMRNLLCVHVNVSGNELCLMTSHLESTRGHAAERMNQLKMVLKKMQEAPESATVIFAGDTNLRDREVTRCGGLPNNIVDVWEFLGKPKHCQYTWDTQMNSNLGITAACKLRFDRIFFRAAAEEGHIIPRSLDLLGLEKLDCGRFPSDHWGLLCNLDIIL
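Read-out basis: percent inhibition. System: recombinant human TDP2. Buffer or medium: Mg2+-containing Tris-HCl buffer, pH 7.5. Repeats: single replicate. Timing: reaction 2 h, 37 °C. Benchmarks: high control without enzyme, low control DMSO plus TDP2. Probe or stimulus: 5 mM T5PNP. Doses: 12.8 µM only. Measured by: epi absorbance of p-nitrophenol freed from T5PNP by hydrolysis.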
LEDGF integ inh = blocks HIV-1 LEDGF/p75-dependent DNA integration. TR-FRET IN-LEDGF/p75 DNA integration, Eu/Cy5. inhibition, % at 3.7 µM. hit rate 0.64% among 370,000. AID 743269;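 active means inhibition above the screen-wide mean plus 3 SD, cut at about 13% in these data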;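 further: signal is the Cy5 over europium emission ratio at 671 and 618 nm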
Numbers stand for hits; – = inactive.

SMILES	UHRF1 binding	MBD2 inh	TDP2 inh	LEDGF integ inh
N#Cc1ccsc1NC(=O)COC(=O)CCCSc1nc2ccccc2s1	75.1	–	–	–
Cc1ccc2ccccc2[n+]1CCCS(=O)(=O)[O-]	35.6	–	–	–
COC(=O)c1ccc2nc(-c3ccccc3)c(Cc3ccsc3)n2c1	22.2	–	–	–
CCOc1ccc(NC(=O)C2CC(=O)N(CCc3ccccc3)C2)cc1OC (stereo not given)	24	–	–	–
Cc1ccc(S(=O)(=O)OCC(=O)Nc2ccc(C(=O)O)c(O)c2)cc1	–	–	–	14.7
O=C(CS(=O)CC(=O)Nc1cccc2c1CCCC2)Nc1ccc(F)cc1 (stereo not given)	–	–	–	–
C#Cc1ccc(NC(=O)C2(C)CCN2C(=O)C/C=C/c2ccccc2)cc1 (stereo not given)	–	–	–	–
CNC(=O)COC(=O)c1cc(SC)ccc1Cl	26.4	–	–	–
O=C(/C=C/c1ccc(Cl)cc1)N1CCN(CCN2C(=O)c3cccc4cccc(c34)C2=O)CC1	30.7	–	–	–
Cc1ccc(-c2nc3cnccn3c2Nc2c(C)cccc2C)o1	–	–	–	–
O=C(O)c1ccc(OCc2ccc(C(=O)O)o2)cc1	–	–	–	–
O=C(c1cncc(Br)c1)N1CCN(S(=O)(=O)c2ccc3ccccc3c2)CC1	–	–	–	23.1
CCC(CC)C(=O)N(C)c1c(C)nc2c(OCc3ccccc3C)cccn12	–	–	–	–
CC1(C(=O)Nc2cccc(C#N)c2)CCN1C(=O)C/C=C/c1ccccc1 (stereo not given)	24.2	–	–	–
Cc1ccc(C(=O)NCCCC(=O)O)o1	–	–	–	–
COc1ccc(N(CC(=O)NC2CC3CCC2C3)S(=O)(=O)c2ccc(C)cc2)cc1Cl (stereo not given)	21.8	–	–	–
COC(=O)c1ccc2nc(-c3cccc(Br)c3)c(Cc3ccsc3)n2c1	21.5	–	–	–
O=c1cc(CN2CCc3ccccc32)c2ccc(O)cc2o1	–	–	–	–
COC(=O)c1ccc2nc(-c3cccc(Cl)c3)c(CC3CCCCC3)n2c1	21.7	–	–	–
COc1ccc(CNC(=O)c2sc(=O)n(Cc3ccccc3OC)c2C)cc1	–	–	–	–
Cc1cccc(CC2CC(=O)N(CCc3ccc4c(c3)OCO4)C2=O)c1 (stereo not given)	39.7	–	–	–
COc1ccc(N2CCN(C(=O)c3oc4ccccc4c3NC(=O)Cc3cccc(OC)c3)CC2)cc1	23.7	–	–	–
CCC1OC(=O)C(C)C(OC2C[C@@](C)(OC)C(O)C(C)O2)C(C)C(O[C@@H]2OC(C)CC(N(C)C)C2O)[C@](C)(O)CC(C)C(=NOCOCCOC)C(C)C(O)[C@]1(C)O (stereo not given in full)	–	–	–	–
COC(=O)c1ccc2nc(-c3ccccc3)c(Cc3ccccc3)n2c1	–	–	–	–
O=C1CC(Cc2ccccc2)C(=O)N1CCc1ccc2c(c1)OCO2 (stereo not given)	–	–	–	–
SMILES	UHRF1 binding	MBD2 inh	TDP2 inh	LEDGF integ inh
O=[N+]([O-])c1ccc(O)c(C=NNc2ccc(S(=O)(=O)O)cc2)c1	23.7	–	–	–
COc1ccc(C(=O)C[C@@H]2OC[C@H](C)N2S(=O)(=O)c2ccc(C)cc2)cc1OC	–	–	–	–
O=C(COC(=O)COc1ccccc1)Nc1ncc([N+](=O)[O-])s1	–	–	–	31.8
CC1OC(OC2C(Oc3c(-c4ccc(O)cc4)oc4cc(O)cc(O)c4c3=O)OC(COC3O[C@@H](C)[C@H](O)[C@@H](O)C3O)C(O)C2O)C(O)C(O)C1O (stereo not given in full)	–	–	–	–
COc1cccc(CNC(=O)c2ccc(CS(=O)(=O)Cc3ccccc3C)o2)c1	24.5	–	–	–
CC1=C(C(=O)N(C)C)CC(CC(=O)NCCN2CCOCC2)C(=O)N1CCCN1CCCC1=O (stereo not given)	21.6	–	–	–
Cc1ccc(S(=O)(=O)N(C)C)cc1NC(=O)CCc1c[nH]c2ccccc12	–	–	–	–
COc1cccc(CNC(=O)CCC2CCCN(C(=O)c3ccoc3)C2)c1 (stereo not given)	25	–	–	–
O=C1NC2c3c(I)sc(I)c3C(=O)C2O1 (stereo not given)	–	–	–	–
Cc1nc(C2CCC3C4CCC5=CC(=O)CC[C@]5(C)C4CC[C@]23C)cs1 (stereo not given in full)	–	–	–	–
N#CCC(=O)N/N=C/c1cc(-c2ccccc2)n(-c2ccc(Cl)cc2)c1-c1ccccc1	37.9	–	–	–
COC(=O)[C@]12CCCCC=C1N(Cc1ccccc1)C(=O)[C@H](CC(=O)NCCc1ccccc1OC)C2	–	–	–	–
O=C(CN1CCCCCCC1)Nc1cc(Cl)cc(Cl)c1	57.1	–	–	–
O=C(COC(=O)CCC(NC(=O)OCc1ccccc1)C(=O)OCC(=O)Nc1ccccc1)Nc1ccccc1 (stereo not given)	–	–	–	–
CCCCN(C(=O)c1cc2c(s1)CCCCC2)c1c(N)n(CCC)c(=O)[nH]c1=O	–	–	–	–
COc1ccc(CC(=O)N/N=C(\C)CC(=O)Nc2ccc(N(C)C)cc2)cc1	–	–	–	–
O=C(COC(=O)c1cc(F)cc(F)c1)NCCCc1ccccc1	85.2	–	–	–
Cc1ccc(-c2ccc(S(=O)(=O)NCc3ccco3)cc2)cc1	–	–	–	–
O=C(O)c1ccc(Cl)c(S(=O)(=O)N(Cc2ccccc2)c2ccccc2)c1	–	–	–	–
Cc1[nH]c2ccc(C(=O)NCC(C)(C)N3CCOCC3)cc2c1C	–	–	–	–
N#C/C(=C\c1ccc(O)c(Br)c1)C(=O)N1CCCCC1	–	–	–	–
CCOC(=O)CC(=O)CSc1nc2c(C)c(C)ccc2cc1C	–	–	–	–
CCC(=O)c1ccc(OCc2ccc(C(=O)c3ccccc3)cc2)cc1	22.5	–	–	–
Cc1ccc2c(C)c(C(=O)N3CCN(Cc4ccc5c(c4)OCO5)CC3)oc2c1C	–	–	–	–
COC(=O)CCc1sc(Nc2ccccc2)nc1-c1ccc(OC)cc1	36.6	–	–	–
SMILES	UHRF1 binding	MBD2 inh	TDP2 inh	LEDGF integ inh
COc1ccc(Nc2ncc(C(=O)O)c3ccccc23)cc1	–	–	–	–
C=CC[C@@H](CC(=O)NCCO)C(=O)NC[C@H](OC(=O)[C@@H](CC=C)CC(=O)OC(C)(C)C)c1ccccc1	–	–	–	–
COc1ccccc1NC(=O)C(=O)NCc1ccncc1	–	–	–	–
Cc1ccc(-c2cc(C(=O)NCc3ccco3)c3ccccc3n2)o1	–	–	–	15.4
Cc1ccc(C2=NN(C(=O)CSc3nccn3C)C(c3ccco3)C2)cc1 (stereo not given)	–	–	–	–
OCCN(CC#CC(O)(c1ccccc1)c1cccc(F)c1)CCO (stereo not given)	26	–	–	–
CCCCNC(=O)C[C@@H]1C(=O)N(CCc2ccc(Cl)cc2)/C2=C/CCCCC[C@@]21C(=O)OCC	–	–	–	–
O=C(O)c1ccccc1CC(CCc1ccccc1)C(=O)O (stereo not given)	20.8	–	–	–
CSc1ccccc1NC(=O)CN(C)C(=O)CCc1c[nH]c2ccccc12	20.8	–	–	–
COCCN1C[C@@H](CO)O[C@@H](n2cnc3c(N4CCN(c5ccccc5)CC4)ncnc32)C1	–	–	–	–
CCC(=O)c1ccc(OCc2cn(CC(=O)c3ccc(O)cc3)nn2)cc1	21.7	–	–	–
CCC(=O)OCC(=O)Nc1ccc(OC)cc1[N+](=O)[O-]	–	–	–	–
Cc1ccc(NC(=O)c2ccc(CSc3ccccn3)cc2)cc1	–	–	–	–
O=C(CCc1ccccc1-c1ccccc1CCNC(=O)COCc1ccccc1)NCc1ccccc1	–	–	–	–
